Results reported in ChEMBL document CHEMBL1147665, “Design, synthesis, and biological evaluation of 4-alkyliden-beta lactams: new products with promising antibiotic activity against resistant bacteria” (J Med Chem, 2006).
Converted amounts (≈) assume the structure as drawn.

How the values were obtained:
Haemophilus influenzae = assay: Antibacterial activity against Haemophilus influenzae; format: functional
Method in brief: (§1)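 Broth microdilution MIC per CLSI guidelines in Mueller-Hinton broth: serial 2-fold dilutions, inoculum 5 × 10⁵ CFU/mL in equal volume, 35 °C for 16-20 h. MIC = lowest concentration with no visible turbidity. Recent clinical isolates (43 total, Gram-positive and Gram-negative); values given as MIC ranges, MIC₅₀ and MIC₉₀ per species.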

Staphylococcus aureus [1] = assay: Antibacterial activity against methicillin-susceptible Staphylococcus aureus; format: functional; method in brief: as §1
[2] = Viability of human TPC1 cell line at 128 uM after 3 hrs; format: cell-based; conditions: TPC1 cells, read-out: Activity
Method in brief: (§2)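 Human TPC1 cells seeded at 40 000/well in supplemented DMEM, grown overnight at 37 °C, 5% CO₂. Fresh medium with compound (0-128 µM, 2-fold steps), six parallel wells per concentration and controls, exposed 3, 6 or 21 h. MTT (5 mg/mL stock diluted 1:15 in medium) for 3 h, acidified 2-propanol solubilization, OD 600 nm; viability relative to control.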

Enterococcus = assay: Antibacterial activity against Enterococcus spp; format: functional; method in brief: as §1
Streptococcus pneumoniae = assay: Antibacterial activity against Streptococcus pneumoniae; format: functional; method in brief: as §1
Staphylococcus aureus [3] = assay: Antibacterial activity against methicillin-resistant Staphylococcus aureus; format: functional
Method in brief: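 Clinical isolates (3 MRSA in a 43-strain panel). Broth microdilution per CLSI, serial 2-fold dilutions in Mueller-Hinton broth, inoculum 5 × 10⁵ CFU/mL, 35 °C for 16-20 h. MIC = lowest concentration with no visible turbidity; reported as MIC range, MIC₅₀ and MIC₉₀ across isolates.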

[4] = Viability of human TPC1 cell line at 128 uM after 21 hrs; format: cell-based; conditions: TPC1 cells, read-out: Activity; method in brief: as §2
Streptococcus pyogenes = assay: Antibacterial activity against Streptococcus pyogenes; format: functional; method in brief: as §1
[5] = Viability of human TPC1 cell line at 8 uM after 21 hrs; format: cell-based; conditions: TPC1 cells, read-out: Activity; method in brief: as §2
[6] = system: Staphylococcus epidermidis; assay: Antibacterial activity against Staphylococcus epidermidis; format: functional; method in brief: as §1
[7] = Viability of human TPC1 cell line at 32 uM after 21 hrs; format: cell-based; conditions: TPC1 cells, read-out: Activity; method in brief: as §2

| Compound | MIC50 (Haemophilus influenzae) | MIC90 (Haemophilus influenzae) | MIC50 (Staphylococcus aureus [1]) | MIC90 (Staphylococcus aureus [1]) | viability at 3 h, 128 µM [2] | MIC50 (Enterococcus) | MIC90 (Enterococcus) | MIC50 (Streptococcus pneumoniae) | MIC90 (Streptococcus pneumoniae) | MIC50 (Staphylococcus aureus [3]) | MIC90 (Staphylococcus aureus [3]) | viability at 21 h, 128 µM [4] | MIC50 (Streptococcus pyogenes) | MIC90 (Streptococcus pyogenes) | viability at 21 h, 8 µM [5] | MIC50 [6] | MIC90 [6] | viability at 21 h, 32 µM [7] |
| --- | --- | --- | --- | --- | --- | --- | --- | --- | --- | --- | --- | --- | --- | --- | --- | --- | --- | --- |
| O=C(/C=C1\NC(=O)[C@@H]1Cl)OCc1ccccc1 | 1 µg/mL (≈ 3.97 µM) | 2 µg/mL (≈ 7.95 µM) | 8 µg/mL (≈ 31.8 µM) | 16 µg/mL (≈ 63.6 µM) | 48% | 16 µg/mL (≈ 63.6 µM) | 16 µg/mL (≈ 63.6 µM) | 128 µg/mL (≈ 509 µM) | 128 µg/mL (≈ 509 µM) | 16 µg/mL (≈ 63.6 µM) | 32 µg/mL (≈ 127 µM) | 23% | 32 µg/mL (≈ 127 µM) | 128 µg/mL (≈ 509 µM) | 81% | 8 µg/mL (≈ 31.8 µM) | 32 µg/mL (≈ 127 µM) | – |
| COc1cc(C(=O)O[C@H](C)[C@H]2C(=O)N/C2=C\C(=O)OCc2ccccc2)cc(OC)c1OC | > 128 µg/mL | > 128 µg/mL | 8 µg/mL (≈ 17.6 µM) | 16 µg/mL (≈ 35.1 µM) | – | 128 µg/mL (≈ 281 µM) | > 128 µg/mL | > 128 µg/mL | > 128 µg/mL | 128 µg/mL (≈ 281 µM) | 128 µg/mL (≈ 281 µM) | – | 128 µg/mL (≈ 281 µM) | > 128 µg/mL | – | 4 µg/mL (≈ 8.78 µM) | 16 µg/mL (≈ 35.1 µM) | – |
| CCOC(=O)/C=C1\NC(=O)[C@@H]1Cl | 32 µg/mL (≈ 169 µM) | 32 µg/mL (≈ 169 µM) | 32 µg/mL (≈ 169 µM) | 64 µg/mL (≈ 338 µM) | – | > 128 µg/mL | > 128 µg/mL | 128 µg/mL (≈ 675 µM) | 128 µg/mL (≈ 675 µM) | 128 µg/mL (≈ 675 µM) | 128 µg/mL (≈ 675 µM) | – | 128 µg/mL (≈ 675 µM) | 128 µg/mL (≈ 675 µM) | – | 16 µg/mL (≈ 84.4 µM) | 32 µg/mL (≈ 169 µM) | – |
| C[C@@H](O[Si](C)(C)C(C)(C)C)[C@H]1C(=O)N/C1=C/C(=O)OCc1ccccc1 | 128 µg/mL (≈ 341 µM) | 128 µg/mL (≈ 341 µM) | 128 µg/mL (≈ 341 µM) | > 128 µg/mL | – | 64 µg/mL (≈ 170 µM) | 64 µg/mL (≈ 170 µM) | 32 µg/mL (≈ 85.2 µM) | 32 µg/mL (≈ 85.2 µM) | > 128 µg/mL | – | – | 64 µg/mL (≈ 170 µM) | 64 µg/mL (≈ 170 µM) | – | 128 µg/mL (≈ 341 µM) | > 128 µg/mL | – |
| CCOC(=O)/C=C1/NC(=O)[C@@H]1[C@@H](C)O[Si](C)(C)C(C)(C)C | 128 µg/mL (≈ 408 µM) | 128 µg/mL (≈ 408 µM) | > 128 µg/mL | > 128 µg/mL | – | > 128 µg/mL | > 128 µg/mL | 128 µg/mL (≈ 408 µM) | 128 µg/mL (≈ 408 µM) | 128 µg/mL (≈ 408 µM) | – | – | 128 µg/mL (≈ 408 µM) | 128 µg/mL (≈ 408 µM) | – | 128 µg/mL (≈ 408 µM) | 128 µg/mL (≈ 408 µM) | – |
| O=C(O)/C=C1\NC(=O)[C@@H]1Cl | 64 µg/mL (≈ 396 µM) | 64 µg/mL (≈ 396 µM) | 32 µg/mL (≈ 198 µM) | 64 µg/mL (≈ 396 µM) | – | 128 µg/mL (≈ 792 µM) | > 128 µg/mL | 128 µg/mL (≈ 792 µM) | 128 µg/mL (≈ 792 µM) | 128 µg/mL (≈ 792 µM) | 128 µg/mL (≈ 792 µM) | – | 16 µg/mL (≈ 99 µM) | 128 µg/mL (≈ 792 µM) | – | 64 µg/mL (≈ 396 µM) | 64 µg/mL (≈ 396 µM) | – |
| COc1cc(C(=O)O[C@H](C)[C@H]2C(=O)N/C2=C\C(=O)OCc2ccccc2)cc(OC)c1O | 64 µg/mL (≈ 145 µM) | 128 µg/mL (≈ 290 µM) | 16 µg/mL (≈ 36.2 µM) | 128 µg/mL (≈ 290 µM) | – | 128 µg/mL (≈ 290 µM) | > 128 µg/mL | 128 µg/mL (≈ 290 µM) | 128 µg/mL (≈ 290 µM) | 32 µg/mL (≈ 72.5 µM) | 64 µg/mL (≈ 145 µM) | 64% | 128 µg/mL (≈ 290 µM) | 128 µg/mL (≈ 290 µM) | – | 2 µg/mL (≈ 4.53 µM) | 64 µg/mL (≈ 145 µM) | 81% |
| CC1(C)S[C@@H]2[C@H](NC(=O)[C@H](N)c3ccc(O)cc3)C(=O)N2[C@H]1C(=O)O [AMOXICILLIN] | 1 µg/mL (≈ 2.74 µM) | 64 µg/mL (≈ 175 µM) | 1 µg/mL (≈ 2.74 µM) | 8 µg/mL (≈ 21.9 µM) | – | 2 µg/mL (≈ 5.47 µM) | 2 µg/mL (≈ 5.47 µM) | 0.12 µg/mL (≈ 0.328 µM) | 8 µg/mL (≈ 21.9 µM) | 64 µg/mL (≈ 175 µM) | 128 µg/mL (≈ 350 µM) | – | < 0.06 µg/mL | < 0.06 µg/mL | – | 1 µg/mL (≈ 2.74 µM) | 4 µg/mL (≈ 10.9 µM) | – |
| CO/N=C(\C(=O)N[C@@H]1C(=O)N2C(C(=O)O)=C(CSc3nc(=O)c(O)nn3C)CS[C@H]12)c1csc(N)n1 [CEFTRIAXONE] | < 0.06 µg/mL | 0.12 µg/mL (≈ 0.216 µM) | 2 µg/mL (≈ 3.61 µM) | 2 µg/mL (≈ 3.61 µM) | – | > 128 µg/mL | > 128 µg/mL | 0.12 µg/mL (≈ 0.216 µM) | 2 µg/mL (≈ 3.61 µM) | > 128 µg/mL | > 128 µg/mL | – | < 0.06 µg/mL | < 0.06 µg/mL | – | 8 µg/mL (≈ 14.4 µM) | 32 µg/mL (≈ 57.7 µM) | – |
| C[C@@H](O)[C@H]1C(=O)N2C(C(=O)O)=C(SCCNC=N)C[C@H]12 [IMIPENEM ANHYDROUS] | < 0.06 µg/mL | 0.12 µg/mL (≈ 0.401 µM) | < 0.06 µg/mL | < 0.06 µg/mL | – | 0.5 µg/mL (≈ 1.67 µM) | > 128 µg/mL | 0.12 µg/mL (≈ 0.401 µM) | 1 µg/mL (≈ 3.34 µM) | 64 µg/mL (≈ 214 µM) | 128 µg/mL (≈ 428 µM) | – | < 0.06 µg/mL | < 0.06 µg/mL | – | < 0.06 µg/mL | 1 µg/mL (≈ 3.34 µM) | – |
| C[C@@H](O)[C@H]1C(=O)N2C(C(=O)O)=C(S[C@@H]3CN[C@H](C(=O)N(C)C)C3)[C@H](C)[C@H]12 [MEROPENEM] | < 0.06 µg/mL | < 0.06 µg/mL | < 0.06 µg/mL | < 0.06 µg/mL | – | 2 µg/mL (≈ 5.22 µM) | > 128 µg/mL | < 0.06 µg/mL | 2 µg/mL (≈ 5.22 µM) | 32 µg/mL (≈ 83.4 µM) | 32 µg/mL (≈ 83.4 µM) | – | < 0.06 µg/mL | < 0.06 µg/mL | – | < 0.12 µg/mL | 64 µg/mL (≈ 167 µM) | – |
